Source: PubChem (several laboratories)
S1P3 antagonist = S1P3 receptor antagonists, primary screen, cell-based; Sphingosine 1-phosphate receptor 3 (Homo sapiens), Q99500; CHO S1P3 NFAT-BLA reporter, FRET fluorescence, antagonist mode; inhibition, % at 4.98 µM; 0.27% of 170,000 active; AID 485, 2006;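 active means inhibition above the plate cutoff, the mean inhibition of test wells on that plate plus 3 SD, cut at about 28% in these data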;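 further: cells challenged with S1P at its EC80 of 0.8 µM; blue over green emission ratio from cleaved BLA substrate after 4 h stimulation; 0% = S1P-stimulated wells and 100% = unstimulated DMSO-only wells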
Target sequence (Q99500 whole entry, looked up): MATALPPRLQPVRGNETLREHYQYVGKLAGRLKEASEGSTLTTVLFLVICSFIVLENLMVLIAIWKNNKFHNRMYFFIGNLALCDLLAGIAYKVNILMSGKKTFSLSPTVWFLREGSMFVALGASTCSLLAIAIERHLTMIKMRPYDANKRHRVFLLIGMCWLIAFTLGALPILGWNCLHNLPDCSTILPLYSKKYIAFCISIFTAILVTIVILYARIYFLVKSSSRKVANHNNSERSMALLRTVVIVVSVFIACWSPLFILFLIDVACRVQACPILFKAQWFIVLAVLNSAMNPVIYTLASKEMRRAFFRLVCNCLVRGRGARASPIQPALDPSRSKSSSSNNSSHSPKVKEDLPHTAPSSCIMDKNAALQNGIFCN
Yeast lifespan up = compounds extending yeast replicative lifespan, primary screen, S. cerevisiae, OD615; S. cerevisiae growth with nicotinamide; deaD strain in restrictive glucose medium; AID 775, 2007; 0.68% of 130,000 active; inhibition of the nicotinamide effect, % at 10 µM;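 active means inhibition above a set limit, placed 3 SD over the median of all compounds, cut at about 26% in these data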;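 further: 0% = nicotinamide-treated wells and 100% = cells grown without nicotinamide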
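Material: Modified budding yeast, DeaD strain | Medium: Restrictive glucose medium | Probe or stimulus: 1.5 mM nicotinamide | Dosing: Single dose 10 µM compound, 0.25% DMSO | Times: 48 h at 30 °C | Technique: OD615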
Yeast growth inh = growth inhibitors of yeast BB579 in restrictive medium, primary screen, yeast lifespan-shortening project, S. cerevisiae. 0.51% of 140,000 active. OD615, 48 h. inhibition, % at 10 µM;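 active means inhibition above a set limit, 3 SD over the mean compound inhibition, cut at about 44% in these data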
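controls = amphotericin B 10 µg/mL, positive | assay system = DeaD yeast strain BB579 | schedule = 48 h compound exposure at 30 °C after 4 h preincubation | detection = OD615 turbidity measurement | medium = restrictive CSMM-D medium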
Starred values were filed as active, the others as inactive; · = not tested or not shown. Rows were chosen to be rich in hits. Some 0.98% of all compounds tested hit in one or more screens of this group.

SMILES	S1P3 antagonist	Yeast lifespan up	Yeast growth inh
CCOC(=O)C(=CNc1ccc(C(O)(C(=O)OCC)C(F)(F)F)cc1C)C(=O)OCC (stereo not given)	-14	1	-30
CN1/C(=C\C=C\C2=[N+](C)c3ccc4ccccc4c3C2(C)C)C(C)(C)c2ccccc21	·	-23	87*
O=C1/C(=C/c2cc([N+](=O)[O-])ccc2Cl)N2CCC1CC2	·	23	-40
Clc1ccc(COC(Cn2ccnc2)c2ccc(Cl)cc2Cl)cc1 (stereo not given)	2	-9	97*
CCC(=Nc1ccc2c(c1)CCC2)c1c(O)n(-c2ccc(OC)cc2)c(=O)[nH]c1=O	-8	·	·
C/C(=N\N1CCN(C)CC1)c1c(O)[nH]c(=O)[nH]c1=O	3	13	-30
CC(C)C12CN3CC(C(C)C)(CN(C1)C3c1cccnc1)C2=O (stereo not given)	·	-6	-34
CCC(=NCc1ccc(F)cc1)c1c(O)n(C)c(=O)n(C)c1=O	33	-11	-41
Cc1nc2ccccc2c(=O)n1-c1ccc(Br)cc1[N+](=O)[O-]	-4	·	·
O=C1CC(c2ccccc2)CC(O)=C1C=NCCN1CCN(C(=O)Cc2ccccc2)CC1 (stereo not given)	·	82*	-60
OCCOCC#CCN1CCOCC1	·	-3	-47
COC(=O)C(O)(c1ccc(NC(=S)NC(=O)c2ccccc2)cc1)C(F)(F)F (stereo not given)	·	-4	-53
CCC(=O)c1c(O)n(C2CCCCCC2)c(=O)[nH]c1=O	10	-10	89*
CCCC1COC(Cn2cncn2)(c2ccc(Cl)cc2Cl)O1 (stereo not given)	·	-23	94*
O=C1c2ccccc2C(=O)N1Cc1nc2ccccc2c(=O)n1-c1ccc(Br)cn1	18	77*	-44
CC1(C)C[C@H]2C=C(C=O)[C@]3(C=O)C[C@]3(C)[C@H]2C1	0	-12	100*
COc1nc(NCC2CCCO2)nc(N2CC3CC(C2)c2cccc(=O)n2C3)n1 (stereo not given)	-15	·	·
Clc1ccc(CSC(Cn2ccnc2)c2ccc(Cl)cc2Cl)cc1 (stereo not given)	6	-9	98*
O=C1c2ccccc2C(=O)N1Cc1nc2ccccc2c(=O)n1-c1cccnc1	·	-11	-10
CN1C(=O)CN=C(c2ccccc2)c2cc([N+](=O)[O-])ccc21	-7	·	·
CCOC(=O)[C@]1(C#N)[C@@H]2C=CC(C(C)=O)=CN2[C@@H](C(N)=O)[C@@H]1c1ccsc1	·	-27	-11
CCN1C(=O)/C(=C/c2ccc3c(c2)CCN3CCCCl)C(=O)NC1=S	9	21	-38
O=C(Nc1ccc(Cl)cc1)O/N=C(\c1ccccc1)c1ccccn1	·	-6	-18
COc1ccc(C2SCC(=O)Nc3c2c(=O)[nH]n3C2CCCCCC2)cc1OC (stereo not given)	·	29*	-18
CCn1c(O)c(C=Nc2ccc(S(N)(=O)=O)cc2)c(=O)n(CC)c1=S	-6	3	-23
SMILES	S1P3 antagonist	Yeast lifespan up	Yeast growth inh
Cc1c(N=Nc2c(O)[nH]c(=O)[nH]c2=O)c(=O)n(-c2ccccc2)n1C	-15	·	·
C/C(=N\N1CCCCC1c1cccnc1)c1c(O)n(C2CCCCC2)c(=S)[nH]c1=O (stereo not given)	-32	5	-16
Cc1ccc(N2C(=O)NC(=O)/C(=C\C=C\c3ccco3)C2=O)cc1C	-1	29*	-28
COc1ccc(CC2C(=O)NC(=O)N(c3ccccc3)C2=O)c(OC)c1 (stereo not given)	74*	-9	-11
COc1ccc(O)c(CN2CCCC(C(=O)c3ccccc3SC)C2)c1 (stereo not given)	-6	·	·
CCC(C)N1C(=O)/C(=C\c2ccc(N3CCCCCC3)cc2)C(=O)NC1=S (stereo not given)	-15	8	-57
COc1c(C)cc(C(=O)C2CCCN(Cc3ccccn3)C2)cc1C (stereo not given)	0	·	·
O=C1/C(=C/c2cccc([N+](=O)[O-])c2)N2CCC1CC2	2	36*	-37
CC1=NOC2(C)Nc3ncnn3C(c3ccccc3)C12 (stereo not given)	·	-16	-35
NS(=O)(=O)c1ccc(N=Cc2c(O)n(C3CCCCC3)c(=O)n(C3CCCCC3)c2=O)cc1	23	33*	-49
COc1ccc(CC2C(=O)N(c3ccccc3)C(=O)N(c3ccccc3)C2=O)c(OC)c1	·	-13	-3
Cc1nc2c(=O)n(C)c(=O)nc-2n(C)n1	·	·	-22
Cc1ccc(/C=C2\C(=O)NC(=O)N(CCc3ccc(F)cc3)C2=O)o1	-9	39*	-37
CCCCCCn1c(=O)c(C(=O)Nc2ccncc2)c(O)c2ccccc21	1	·	·
CC1Oc2cc3c(-c4c(O)cc(O)c5c(O)c6c(cc45)OC(C)C(C)C6=O)c(O)cc(O)c3c(O)c2C(=O)C1C (stereo not given)	43*	·	·
Cc1sc2c(c1C)C(c1ccc(C(C)(C)C)cc1)=NCC(=O)N2CC(=O)Nc1nccs1	·	-5	-64
c1ccc(Cn2ccnc2)cc1	-14	9	-16
CCCCn1c(=O)c(C(=O)NCc2ccncc2)c(O)c2ccccc21	-30	-11	46*
Cc1nn(CCC#N)c2c1P(=S)(N1CCCC1)OC(c1ccc(F)cc1)=N2 (stereo not given)	74*	5	-26
CCOP(=S)(NN(Cc1ccccc1)C(=O)c1ccccc1)OCC	7	4	-3
O=C1NC(=S)N(C2CC2)C(=O)/C1=C/c1ccc2c(c1)CCN2CCCCl	1	27*	-15
CC1(c2ccc(Cl)cc2Cl)OCC(Cn2cncn2)O1 (stereo not given)	13	·	·
CCn1nc(-c2ccccc2)nc2c(=O)n(C)c(=O)nc1-2	103*	-14	100*
CN1CCN(c2ccc(N)cc2Cl)CC1	-16	·	·
O=c1[nH]c(O)c(N=Nc2cc([N+](=O)[O-])ccc2O)c(=O)[nH]1	-11	·	·
SMILES	S1P3 antagonist	Yeast lifespan up	Yeast growth inh
COc1ccc(C2SCC(=O)Nc3c2c(=O)[nH]n3C2CCCCCC2)cc1 (stereo not given)	·	0	-29
COc1cccc(C2CC3C(=O)C=CC2N3Cc2ccccc2)c1 (stereo not given)	-4	59*	-38
CC(=NCCO)c1c(O)n(C2CCCCC2)c(=O)[nH]c1=O	-6	-4	-19
CCC(C)N1C(=O)/C(=C\c2cc3c4c(c2)CCCN4CCC3)C(=O)NC1=S (stereo not given)	-14	30*	-36
CN1/C(=C\C=Nc2ccccc2)C(C)(C)c2ccccc21	·	1	-18
CN1CCN(c2ccc(F)cc2N)CC1	-8	·	·
C=CCn1c(O)c(C(CC)=Nc2cccc(C(F)(F)F)c2)c(=O)[nH]c1=O	-9	·	·
Cc1ccc(N2C(=O)NC(=O)/C(=C\C=C\c3ccco3)C2=O)cc1	-4	·	·
Cc1ccc(C2CC(=O)C(C=NCCN3CCN(C(=O)Cc4ccccc4)CC3)=C(O)C2)cc1 (stereo not given)	5	47	-34
Cc1ccc(/C=C2/C(=O)NC(=O)N(Cc3ccc(F)cc3)C2=O)o1	-3	·	·
N=Cc1c(O)n(-c2ccc(C34CC5CC(CC(C5)C3)C4)cc2)c(=O)[nH]c1=O	-5	-2	-25
